The nature of data set [1]: Selectivity by the ratio of binding affinity of acid to the binding affinity of its ester.
Data set [2] relates to Rattus norvegicus. Nature of the data set: Compound was tested for its total (rat) loss-of-righting reflex LORR recovery time at a dose of 25 mg/kg. On the set-up: dose 25 mg/kg; unit not given here. The class given is functional, organism-based. In outline: (§1)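 Rat loss-of-righting-reflex test, after the method of ref 14. The compound is given as a bolus injection in 50% PEG/25% EtOH/25% saline. Initial and total recovery times are recorded in min.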

Data set [3] has as its system Rattus norvegicus. Kind of data set: Compound was tested for its initial (rat) loss-of-righting reflex LORR recovery time at a dose of 25 mg/kg. The class given is functional, organism-based. On the set-up: dose 25 mg/kg; unit not given here. In outline:
as §1

A short description of data set [4]: Binding affinity against rat benzodiazepine (BZD) receptor.
Data set [5] can be described thus: Aqueous solubility at pH 3 was determined. The format is physicochemical. In outline:
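Solubility of a saturated sample at pH 3, read by visual inspection or UV assay. The pH 3 value was cross-checked against solubility at other pH values and spectrophotometric pKa values.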

Data set [6] relates to Rattus norvegicus. Nature of the data set: Compound was tested for its initial (rat) loss-of-righting reflex LORR recovery time at a dose of 50 mg/kg. The class given is functional, organism-based. On the set-up: dose 50 mg/kg. In short, it runs like this: as §1
In data set [7] the test system is Rattus norvegicus. Nature of the data set: Compound was tested for its total (rat) loss-of-righting reflex LORR recovery time at a dose of 50 mg/kg. On the set-up: dose 50 mg/kg. The class given is functional, organism-based. In short, it runs like this:
as §1

Data set [8] has as its system Rattus norvegicus. Nature of the data set: Compound was tested for its total (rat) loss-of-righting reflex LORR recovery time at a dose of 30 mg/kg. On the set-up: dose 30 mg/kg. The class given is functional, organism-based.
Data set [9] concerns Rattus norvegicus. Nature of the data set: Compound was tested for its initial (rat) loss-of-righting reflex LORR recovery time at a dose of 30 mg/kg. The class given is functional, organism-based. On the set-up: dose 30 mg/kg. In outline:
as §1

In brackets after ≈: the same amount, converted by molar mass.

Take `COC(=O)CC[C@@H]1N=C(c2ccccc2F)c2cc(Cl)ccc2-n2c1cnc2C`: in data set [1], the Selectivity worked out at 226. Besides, the values for the Recovery time in the data set on Rattus norvegicus [2] and with Rattus norvegicus [3] were 24 and 20, respectively. The molecule further came in with a Ki in data set [4] of 11 nM.
Take `COC(=O)CC[C@@H]1N=C(c2ccccn2)c2cc(Cl)ccc2-n2c(C)cnc21`: the Selectivity in data set [1] came out at 147. Further, the solubility in data set [5] turned out to be 13000 µg/mL (≈ 32.9 mM). In addition, the Recovery time in the data set with Rattus norvegicus [2] amounted to 11; in the data set with Rattus norvegicus [3] it was 9. Moreover, the Ki in data set [4] came to 98 nM.
In data set [4], `COC(=O)CC[C@@H]1N=C(c2ccccc2F)c2cc(Cl)ccc2N=C1NCC(C)C` displayed a Ki of 1010 nM.
Same read-out and setting: next, `CCNC1=Nc2ccc(Cl)cc2C(c2ccccc2F)=N[C@H]1CCC(=O)OC`: 146 nM.
On to `COC(=O)CC[C@@H]1N=C(c2ccccc2F)c2cc(Cl)ccc2-n2cc(C)nc21`, for which the Selectivity in [1] is 156. For the same molecule, the Recovery time in the data set on Rattus norvegicus [2] came out at 21; in the data set on Rattus norvegicus [3], 6. The Ki in data set [4] worked out at 7 nM.
For the molecule `COC(=O)CC[C@H]1N=C(c2ccccc2F)c2cc(Cl)ccc2-n2c1cnc2C`, the Selectivity in [1] is 28. Further, in data set [4], the Ki was 3570 nM.
Turning to `COC(=O)CC[C@@H]1N=C(c2ccccc2F)c2cc(Cl)ccc2N=C1NCc1ccccc1`, the Ki in [4] was found to be 875 nM.
In the case of `COC(=O)CC[C@@H]1N=C(c2ccccn2)c2cc(Cl)ccc2-n2cc(C)nc21`, the Selectivity in data set [1] amounted to 156. Also, the concentration in solution in [5] (solubility) was 2000 µg/mL (≈ 5.07 mM). The Recovery time came out at 15 in the data set on Rattus norvegicus [2] and 13 in the data set with Rattus norvegicus [3]. Besides, in data set [4], the Ki is 60 nM.
With `COC(=O)CC[C@@H]1N=C(c2ccccn2)c2cc(Cl)ccc2-n2ccnc21`, the Selectivity in [1] is 176. Besides, the figures for the Recovery time in the data set on Rattus norvegicus [2] and in the data set on Rattus norvegicus [3] were 10 and 7, respectively. In addition, the affinity in data set [4] corresponds to a Ki of 79 nM.
Take `COC(=O)CC[C@@H]1N=C(c2ccccc2F)c2cc(Cl)ccc2N=C1NCCO`: in data set [4], the affinity, expressed as Ki, was 303 nM.
Regarding `COC(=O)CC[C@@H]1N=C(c2ccccn2)c2cc(Cl)ccc2NC1=O`, the Selectivity in data set [1] is 46. The Recovery time with Rattus norvegicus [6] came out at 9 mg/kg; in the data set on Rattus norvegicus [7], 16 mg/kg. Also, the solubility in data set [5] was 1000 µg/mL (≈ 2.79 mM). Also, the affinity in [4], expressed as Ki, was 139 nM.
In the case of `COC(=O)CC[C@@H]1N=C(c2ccccn2)c2cc(Cl)ccc2-n2c1nc(C)c2C`, the Selectivity in data set [1] is 40. In [4], this molecule had a Ki of 130 nM.
For `COC(=O)CC[C@@H]1N=C(c2ccccc2F)c2cc(Cl)ccc2N=C1NCc1ccncc1`, the Ki in [4] is 1230 nM.
In turn, `COC(=O)CC[C@@H]1N=C(c2ccccc2F)c2cc(Cl)ccc2N=C1NCCc1ccncc1` displayed a Ki in data set [4] of 792 nM.
In the case of `COC(=O)CC[C@@H]1N=C(c2ccccc2F)c2cc(Cl)ccc2NC1=O`, in [1], the Selectivity came out at 984. This molecule gave a solubility in [5] of less than 3000 µg/mL. Besides, the Recovery time with Rattus norvegicus [2] is 24; in the data set with Rattus norvegicus [3] it was 9. The same molecule yielded an inhibitory constant (Ki) in [4] of 7 nM.
In data set [4], `COC(=O)CC[C@@H]1N=C(c2ccccc2F)c2cc(Cl)ccc2N=C1NCCc1c[nH]cn1` registered a Ki of 208 nM.
In data set [4], `CNC1=Nc2ccc(Cl)cc2C(c2ccccc2)=[N+]([O-])C1` [CHLORDIAZEPOXIDE] returned a Ki of 438 nM.
As to `Cc1ncc2n1-c1ccc(Cl)cc1C(c1ccccc1F)=NC2` [MIDAZOLAM], the Recovery time in the data set on Rattus norvegicus [8] stood at 121 mg/kg; in the data set on Rattus norvegicus [9] it was 23 mg/kg. Further, the solubility in data set [5] was not below 8000 µg/mL. In [4], this molecule yielded a Ki of 2 nM.
For the molecule `CNC1=Nc2ccc(Cl)cc2C(c2ccccc2F)=N[C@H]1CCC(=O)OC`, the Selectivity in [1] amounted to 156. For the same molecule, the concentration in solution in data set [5] (solubility) was 13000 µg/mL (≈ 33.5 mM). The results for the Recovery time with Rattus norvegicus [2] and with Rattus norvegicus [3] were 22 and 15, respectively. For the same molecule, the affinity in data set [4] corresponds to a Ki of 96 nM.
With `COC(=O)CC[C@@H]1N=C(c2ccccc2F)c2cc(Cl)ccc2-n2ccnc21`, the Selectivity in [1] was 64. Moreover, the Recovery time in the data set on Rattus norvegicus [2] was 23; with Rattus norvegicus [3], 17. The affinity in [4], expressed as Ki, was 7 nM.
Take `COC(=O)CC[C@@H]1N=C(c2ccccc2F)c2cc(Cl)ccc2-n2c(C)cnc21`: the Selectivity in data set [1] came out at 74. Besides, the solubility in data set [5] is less than 1000 µg/mL. For the same molecule, the values for the Recovery time in the data set with Rattus norvegicus [2] and with Rattus norvegicus [3] were 33 and 23, respectively. In data set [4], the inhibition constant Ki was 8 nM.

Values taken from ChEMBL document CHEMBL1134956, “Relating the structure, activity, and physical properties of ultrashort-acting benzodiazepine receptor agonists” (Bioorg Med Chem Lett, 2002).
